Results taken from ChEMBL document CHEMBL3102784, “Salicylanilide diethyl phosphates: synthesis, antimicrobial activity and cytotoxicity” (Bioorg Med Chem, 2014).
Converted amounts (≈) assume the structure as drawn. The source made the active and inactive calls. The rule behind the calls is not given here.

How the values were obtained:
Mycobacterium avium [1] = assay: Antimycobacterial activity against isoniazid, rifampicin, ethambutol and ofloxacin-resistant Mycobacterium avium My 330/88 after 21 days; type: functional; conditions: My 330/88, 504 h
How it was run: (§1)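 Micromethod MIC in Šula's semisynthetic medium at 37 °C. Compounds added in DMSO at 1000 down to 0.032 µmol/L. Isoniazid standard in sterile water at 0.5–250 µmol/L. Inocula: H37Rv 10^3, M. avium 10^5, M. kansasii 10^4. Read at 14 and 21 d, plus 7 d for M. kansasii.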

Mycobacterium avium [2] = assay: Antimycobacterial activity against isoniazid, rifampicin, ethambutol and ofloxacin-resistant Mycobacterium avium My 330/88 after 14 days; type: functional; conditions: My 330/88, 336 h; how it was run: as §1
[3] = tested on: Mycobacterium tuberculosis; assay: Antimycobacterial activity against Mycobacterium tuberculosis H37Rv My 331/88 after 21 days; type: functional; conditions: H37Rv My 331/88, 504 h; how it was run: as §1
[4] = tested on: Mycobacterium tuberculosis; assay: Antimycobacterial activity against Mycobacterium tuberculosis H37Rv My 331/88 after 14 days; type: functional; conditions: H37Rv My 331/88, 336 h; how it was run: as §1
[5] = tested on: Trichophyton mentagrophytes; assay: Antifungal activity against Trichophyton mentagrophytes 445 after 120 hrs by broth microdilution method; type: functional; conditions: Trichophyton mentagrophytes, 445, 120 h
How it was run: (§2)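 Filamentous dermatophyte tested by broth microdilution in RPMI 1640 with glutamine, fluconazole as reference. Value expressed as IC50 relative to growth control. Read at 72 and 120 h.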

[6] = tested on: Trichophyton mentagrophytes; assay: Antifungal activity against Trichophyton mentagrophytes 445 after 72 hrs by broth microdilution method; type: functional; conditions: Trichophyton mentagrophytes, 445, 72 h; how it was run: as §2
Lichtheimia corymbifera [7] = assay: Antifungal activity against Absidia corymbifera 272 after 48 hrs by broth microdilution method; type: functional; conditions: Lichtheimia corymbifera, 272, 48 h
How it was run: (§3)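 Broth microdilution in RPMI 1640 with glutamine, fluconazole as reference. For yeasts, MIC is ≥80% growth reduction (IC80) versus control. For filamentous fungi, the value is expressed as IC50. Readings at 24 and 48 h.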

Lichtheimia corymbifera [8] = assay: Antifungal activity against Absidia corymbifera 272 after 24 hrs by broth microdilution method; type: functional; conditions: Lichtheimia corymbifera, 272, 24 h; how it was run: as §3
Aspergillus fumigatus [9] = assay: Antifungal activity against Aspergillus fumigatus 231 after 48 hrs by broth microdilution method; type: functional; conditions: Aspergillus fumigatus, 231, 48 h; how it was run: as §3
Aspergillus fumigatus [10] = assay: Antifungal activity against Aspergillus fumigatus 231 after 24 hrs by broth microdilution method; type: functional; conditions: Aspergillus fumigatus, 231, 24 h; how it was run: as §3
Trichosporon asahii [11] = assay: Antifungal activity against Trichosporon asahii 1188 after 48 hrs by broth microdilution method; type: functional; conditions: Trichosporon asahii, 1188, 48 h; how it was run: as §3
Trichosporon asahii [12] = assay: Antifungal activity against Trichosporon asahii 1188 after 24 hrs by broth microdilution method; type: functional; conditions: Trichosporon asahii, 1188, 24 h; how it was run: as §3
Pichia kudriavzevii [13] = assay: Antifungal activity against Candida krusei E28 after 48 hrs by broth microdilution method; type: functional; conditions: E28, 48 h; how it was run: as §3
Pichia kudriavzevii [14] = assay: Antifungal activity against Candida krusei E28 after 24 hrs by broth microdilution method; type: functional; conditions: E28, 24 h; how it was run: as §3
Candida albicans [15] = assay: Antifungal activity against Candida albicans ATCC 44859 after 48 hrs by broth microdilution method; type: functional; conditions: ATCC 44859, 48 h; how it was run: as §3
Candida albicans [16] = assay: Antifungal activity against Candida albicans ATCC 44859 after 24 hrs by broth microdilution method; type: functional; conditions: ATCC 44859, 24 h; how it was run: as §3
Nakaseomyces glabratus = assay: Antifungal activity against Candida glabrata 20/I at 500 micromol/L after 24 to 48 hrs by broth microdilution method; type: functional, organism-based; how it was run: as §3
Candida tropicalis = assay: Antifungal activity against Candida tropicalis 156 at 500 micromol/L after 24 to 48 hrs by broth microdilution method; type: functional, organism-based; how it was run: as §3
Pseudomonas aeruginosa = assay: Antibacterial activity against Pseudomonas aeruginosa CCM 1961 at 500 micromol/L after 24 to 48 hrs by broth microdilution method; type: functional, organism-based
How it was run: (§4)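 Broth microdilution in Mueller–Hinton broth, compounds dissolved in DMSO, tested over a dilution series from 500 downward. MIC taken as ≥95% growth reduction (IC95) versus drug-free control. Benzylpenicillin comparator. Readings at 24 and 48 h.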

Klebsiella pneumoniae [17] = assay: Antibacterial activity against ESBL-positive Klebsiella pneumoniae J 14368/08 at 500 micromol/L after 24 to 48 hrs by broth microdilution method; type: functional, organism-based; how it was run: as §4
Klebsiella pneumoniae [18] = assay: Antibacterial activity against Klebsiella pneumoniae D 11750/08 at 500 micromol/L after 24 to 48 hrs by broth microdilution method; type: functional, organism-based; how it was run: as §4
Escherichia coli = assay: Antibacterial activity against Escherichia coli CCM 4517 at 500 micromol/L after 24 to 48 hrs by broth microdilution method; type: functional, organism-based; how it was run: as §4
Enterococcus sp. = assay: Antibacterial activity against Enterococcus sp. J 14365/08 at 500 micromol/L after 24 to 48 hrs by broth microdilution method; type: functional, organism-based; how it was run: as §4
[19] = tested on: Staphylococcus epidermidis; assay: Antibacterial activity against Staphylococcus epidermidis H 6966/08 after 48 hrs by broth microdilution method; type: functional; conditions: H 6966/08, 48 h; how it was run: as §4
[20] = tested on: Staphylococcus epidermidis; assay: Antibacterial activity against Staphylococcus epidermidis H 6966/08 after 24 hrs by broth microdilution method; type: functional; conditions: H 6966/08, 24 h; how it was run: as §4
Staphylococcus aureus [21] = assay: Antibacterial activity against methicillin-resistant Staphylococcus aureus H 5996/08 after 48 hrs by broth microdilution method; type: functional; conditions: H 5996/08, 48 h; how it was run: as §4
Staphylococcus aureus [22] = assay: Antibacterial activity against methicillin-resistant Staphylococcus aureus H 5996/08 after 24 hrs by broth microdilution method; type: functional; conditions: H 5996/08, 24 h; how it was run: as §4
Staphylococcus aureus [23] = assay: Antibacterial activity against Staphylococcus aureus CCM 4516/08 after 48 hrs by broth microdilution method; type: functional; conditions: CCM 4516/08, 48 h; how it was run: as §4
Staphylococcus aureus [24] = assay: Antibacterial activity against Staphylococcus aureus CCM 4516/08 after 24 hrs by broth microdilution method; type: functional; conditions: CCM 4516/08, 24 h; how it was run: as §4
Mycobacterium kansasii [25] = assay: Antimycobacterial activity against Mycobacterium kansasii 6509/96 after 21 days; type: functional; conditions: 6509/96, 504 h; how it was run: as §1
Mycobacterium kansasii [26] = assay: Antimycobacterial activity against Mycobacterium kansasii 6509/96 after 14 days; type: functional; conditions: 6509/96, 336 h; how it was run: as §1
Mycobacterium kansasii [27] = assay: Antimycobacterial activity against Mycobacterium kansasii 6509/96 after 7 days; type: functional; conditions: 6509/96, 168 h; how it was run: as §1
Mycobacterium kansasii [28] = assay: Antimycobacterial activity against Mycobacterium kansasii My 235/80 after 21 days; type: functional; conditions: My 235/80, 504 h; how it was run: as §1
Mycobacterium kansasii [29] = assay: Antimycobacterial activity against Mycobacterium kansasii My 235/80 after 14 days; type: functional; conditions: My 235/80, 336 h; how it was run: as §1
HepG2 = assay: Cytotoxicity against human HepG2 cells after 24 hrs by CellTiter assay; type: cell-based; conditions: HepG2, 24 h
How it was run: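 HepG2 cells (passage 27–33) in MEM with 10% FBS, L-glutamine and NEAA, seeded at 1×10^4 per well. Treated next day with compounds at 0.1–100 µM (or 0.1–25 µmol/L), triplicates, <1% DMSO, for 24 h at 37 °C, 5% CO2. MTS reagent added for 2 h, absorbance read at 490 nm. IC50 taken against untreated (100%) and 10% DMSO (0%) controls.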

Mycobacterium kansasii [30] = assay: Antimycobacterial activity against Mycobacterium kansasii My 235/80 after 7 days; type: functional; conditions: My 235/80, 168 h; how it was run: as §1

Structure (SMILES) | MIC (Mycobacterium avium [1]) | MIC (Mycobacterium avium [2]) | MIC [3] | MIC [4] | MIC50 [5] | MIC50 [6] | MIC50 (Lichtheimia corymbifera [7]) | MIC50 (Lichtheimia corymbifera [8]) | MIC50 (Aspergillus fumigatus [9]) | MIC50 (Aspergillus fumigatus [10]) | MIC80 (Trichosporon asahii [11]) | MIC80 (Trichosporon asahii [12]) | MIC80 (Pichia kudriavzevii [13]) | MIC80 (Pichia kudriavzevii [14]) | MIC80 (Candida albicans [15]) | MIC80 (Candida albicans [16]) | Activity (Nakaseomyces glabratus) | Activity (Candida tropicalis) | Activity (Pseudomonas aeruginosa) | Activity (Klebsiella pneumoniae [17]) | other results
CCOP(=O)(OCC)Oc1ccc(Cl)cc1C(=O)Nc1ccc(C(F)(F)F)cc1 | 4 µM (≈ 1.81 µg/mL) | 4 µM (≈ 1.81 µg/mL) | 1 µM (≈ 0.452 µg/mL) | 1 µM (≈ 0.452 µg/mL) | 31.2 µM (≈ 14.1 µg/mL) | 31.2 µM (≈ 14.1 µg/mL) | > 250 µM | > 250 µM | > 250 µM | > 250 µM | 250 µM (≈ 113 µg/mL) | 125 µM (≈ 56.5 µg/mL) | > 250 µM | 125 µM (≈ 56.5 µg/mL) | > 250 µM | 125 µM (≈ 56.5 µg/mL) | inactive | inactive | inactive | inactive | Activity (Klebsiella pneumoniae [18]): inactive; Activity (Escherichia coli): inactive; Activity (Enterococcus sp.): inactive; MIC95 [19]: 31.2 µM (≈ 14.1 µg/mL); MIC95 [20]: 31.2 µM (≈ 14.1 µg/mL); MIC95 (Staphylococcus aureus [21]): 62.5 µM (≈ 28.2 µg/mL); MIC95 (Staphylococcus aureus [22]): 62.5 µM (≈ 28.2 µg/mL); MIC95 (Staphylococcus aureus [23]): 31.2 µM (≈ 14.1 µg/mL); MIC95 (Staphylococcus aureus [24]): 31.2 µM (≈ 14.1 µg/mL); MIC (Mycobacterium kansasii [25]): 2 µM (≈ 0.904 µg/mL); MIC (Mycobacterium kansasii [26]): 2 µM (≈ 0.904 µg/mL); MIC (Mycobacterium kansasii [27]): 2 µM (≈ 0.904 µg/mL); MIC (Mycobacterium kansasii [28]): 2 µM (≈ 0.904 µg/mL); MIC (Mycobacterium kansasii [29]): 2 µM (≈ 0.904 µg/mL); IC50 (HepG2): 2.33 µM; MIC (Mycobacterium kansasii [30]): 1 µM (≈ 0.452 µg/mL)
CCOP(=O)(OCC)Oc1ccc(Br)cc1C(=O)Nc1ccc(Cl)c(Cl)c1 | 16 µM (≈ 7.95 µg/mL) | 16 µM (≈ 7.95 µg/mL) | 1 µM (≈ 0.497 µg/mL) | 1 µM (≈ 0.497 µg/mL) | > 500 µM | > 500 µM | > 500 µM | > 500 µM | > 500 µM | > 500 µM | > 500 µM | > 500 µM | > 500 µM | > 500 µM | > 500 µM | > 500 µM | inactive | inactive | inactive | inactive | Activity (Klebsiella pneumoniae [18]): inactive; Activity (Escherichia coli): inactive; Activity (Enterococcus sp.): inactive; MIC95 [19]: > 500 µM; MIC95 [20]: 500 µM (≈ 249 µg/mL); MIC95 (Staphylococcus aureus [21]): > 500 µM; MIC95 (Staphylococcus aureus [22]): 500 µM (≈ 249 µg/mL); MIC95 (Staphylococcus aureus [23]): > 500 µM; MIC95 (Staphylococcus aureus [24]): 500 µM (≈ 249 µg/mL); MIC (Mycobacterium kansasii [25]): 4 µM (≈ 1.99 µg/mL); MIC (Mycobacterium kansasii [26]): 4 µM (≈ 1.99 µg/mL); MIC (Mycobacterium kansasii [27]): 2 µM (≈ 0.994 µg/mL); MIC (Mycobacterium kansasii [28]): 4 µM (≈ 1.99 µg/mL); MIC (Mycobacterium kansasii [29]): 4 µM (≈ 1.99 µg/mL); IC50 (HepG2): 2.04 µM; MIC (Mycobacterium kansasii [30]): 2 µM (≈ 0.994 µg/mL)
